≈ marks a conversion by molar mass, not a printed value. Calls of active or inactive are those of the source.

What is called CC50 is the concentration giving 50% cytotoxicity. Usually EC50 stands for the concentration at which the effect is half-maximal. In general, half-life refers to the time needed for the level to fall by half in the phase considered. A word on the solubility: it is the dissolved amount per volume that the medium holds.

Data set [1] in a line: Cytotoxicity against human HuH7 cells assessed as growth inhibition. Format: cell-based, Huh-7. Put shortly:
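Compound toxicity is measured as inhibition of Huh-7 cell growth, run in parallel with the HCVcc infection assay. CC50 comes from 10-point dose-response curves, done in duplicate with quadruplicate measurements.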

A short description of data set [2]: Selectivity index, ratio of CC50 for human HuH7 cells to EC50 for 1 MOI of HCV genotype 2 infected in human HuH7 cells. The arrangement: species or system Huh-7. Summed up: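 The SI is CC50 divided by EC50. Both values come from 10-point dose-response curves (duplicates, quadruplicate measurements) in Huh-7 cells. CC50 is from cell growth inhibition.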
The test system of data set [3] is Hepatitis C virus. In words: Antiviral activity against 1 MOI of HCV genotype 2 infected in human HuH7 cells assessed as inhibition of viral RNA replication after 72 hrs by confocal microscopy. Format: functional, organism-based, Hepacivirus hominis. As to conditions: genotype 2, Huh-7, 72 h. Put shortly:
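Reporter virus is cell-culture-adapted full-length JFH-1 with GFP inserted in NS5A domain III; GFP fluorescence tracks viral RNA replication. Serially diluted compound added to naïve Huh-7 cells, then infected with HCVcc at MOI 1. Live cells imaged by automated confocal microscopy at 72 h post-infection. EC50 from 10-point dose-response curves, run in duplicate with quadruplicate measurements.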

The nature of data set [4]: Half life in human liver microsomes. Format: ADME, Microsome. A general note: Microsomes from liver hold many membrane-bound enzymes, among them those of drug oxidation.
Data set [5] in a line: Half life in rat liver microsomes. Format: ADME, Microsome.
Data set [6] can be described thus: Solubility of the compound at pH 7.4. Type of data set: physicochemical. As to conditions: buffer.
In data set [7] the test system is Hepatitis C virus. The experiment in a line: Antiviral activity against HCV genotype 1 expressing envelope protein at 1 uM. The conditions noted are these: Hepacivirus hominis. Type of data set: functional, organism-based.
For data set [8], the system named is Hepatitis C virus. The experiment in a line: Antiviral activity against HCV genotype 2 by replicon assay. Format: functional, organism-based, Hepacivirus hominis. In general terms: Replicon systems follow genome replication, usually without infectious particles.

`COCCCNc1cc(C)nc2c(-c3ccc(C)cc3)c(C)nn12`: in data set [1], the CC50 was found to be 19 µM. The “Ratio CC50/EC50” value in data set [2] came to 8.3. In addition, the EC50 in data set [3] is 2300 nM.
For `Cc1ccc(-c2c(C)nn3c(NCCN(C)C)cc(C(F)(F)F)nc23)cc1`, the CC50 in data set [1] is 15 µM. Moreover, the “Ratio CC50/EC50” value in data set [2] is on record as 2.1. The EC50 in data set [3] is 7200 nM.
Take `Cc1cc(NC2CCN(C(C)C)CC2)n2nccc2n1`: the CC50 in data set [1] was 12 µM. Moreover, in data set [2], the “Ratio CC50/EC50” value was 1. Also, the EC50 in data set [3] was determined as 12000 nM.
Consider `Cc1ccc(-c2c(C)nn3c(NC4CCN(C(C)C)CC4)cc(C)nc23)cc1`, for which the half-life in data set [4] and in data set [5] was above 60 min in each case. The same compound showed a solubility in data set [6] of 73 µM (≈ 27.6 µg/mL). Moreover, in data set [7], the result was inactive. The EC50 result in data set [8] is “Not Active”; in data set [3], 280 nM. Further, in data set [1], the CC50 was 8.8 µM. Also, the “Ratio CC50/EC50” value in data set [2] was found to be 31.
With `Cc1ccc(-c2c(C)nn3c(NCCCN(C)C)cc(C)nc23)cc1`, the half-life in data set [4] is above 60 min; in data set [5], 22.4 min. Further, the concentration in solution in data set [6] (solubility) came to 76 µM (≈ 25.6 µg/mL). In addition, the result in data set [7] was inactive. The CC50 in data set [1] is 22 µM. Also, in data set [2], the “Ratio CC50/EC50” value turned out to be 41. For the same compound, the EC50 in data set [3] turned out to be 540 nM.
For the compound `Cc1ccc(-c2c(C)nn3c(NCCc4ccccc4)cc(C)nc23)cc1`, the CC50 in data set [1] was determined as 5.2 µM. For the same compound, the “Ratio CC50/EC50” value in data set [2] came to 1. The EC50 in data set [3] was determined as 5300 nM.
Taken in the same sequence, the figures for `Cc1ccc(-c2c(C)nn3c(NCc4cccnc4)c4c(nc23)CCCC4)cc1` were 8.7 µM, 3.1 and 2800 nM.
`Cc1ccc(-c2c(C)nn3c(NC4CCN(C)CC4)cc(C)nc23)cc1`: the CC50 in data set [1] amounted to 18 µM. In addition, in data set [2], the “Ratio CC50/EC50” value is 18. The EC50 in data set [3] came out at 1000 nM.

The record behind these values is ChEMBL document CHEMBL2203124, “Discovery and characterization of a novel 7-aminopyrazolo[1,5-a]pyrimidine analog as a potent hepatitis C virus inhibitor” (Bioorg Med Chem Lett, 2012).
